Active and inactive are the calls of the source.
How the values were obtained:
Type in all cases: functional, organism-based
[1] = system: Saccharomyces cerevisiae; test: Antifungal activity against Saccharomyces cerevisiae at 1 mM by almar blue dye reduction assay
In short: (§1)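 Single-point primary screen at 1 mM using Alamar Blue dye reduction as the growth read-out.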

[2] = system: Bacillus cereus; test: Antibacterial activity against Bacillus cereus at 1 mM by almar blue dye reduction assay; in short: as §1
[3] = system: Bacillus subtilis; test: Antibacterial activity against Bacillus subtilis at 1 mM by almar blue dye reduction assay; in short: as §1
[4] = system: Bacillus anthracis; test: Antibacterial activity against Bacillus anthracis at 1mM by almar blue dye reduction assay
[5] = system: Escherichia coli; test: Antibacterial activity against Escherichia coli at 1 mM by almar blue dye reduction assay; in short: as §1
[6] = system: Candida albicans; test: Antifungal activity against Candida albicans at 1 mM by almar blue dye reduction assay; in short: as §1
[7] = system: Cryptococcus neoformans; test: Antifungal activity against Cryptococcus neoformans at 1 mM by almar blue dye reduction assay; in short: as §1
[8] = system: Pseudomonas aeruginosa; test: Antibacterial activity against Pseudomonas aeruginosa at 1 mM by almar blue dye reduction assay; in short: as §1
[9] = system: Staphylococcus aureus; test: Antibacterial activity against Staphylococcus aureus at 1 mM by almar blue dye reduction assay; in short: as §1

Measured: Activity

CC(C)NC(=O)[C@H](C)[C@H]1CC[C@@H](C[C@@H](C)n2cc(C#CCN(C)C)nn2)O1
inactive: all assays above

CCOC(=O)C#Cc1cn([C@H](C)CC2CCC([C@@H](C)C(=O)N(C)Cc3ccccc3)O2)nn1 (single isomer, unassigned)
inactive: all assays above

C[C@H](C[C@@H]1CC[C@H]([C@@H](C)C(=O)N2CCN(CC3CCCO3)CC2)O1)n1cc(C#CCOc2ccccc2)nn1 (stereo partly drawn)
inactive: all assays above

C[C@H](C[C@@H]1CC[C@H]([C@@H](C)C(=O)N2CCCC2)O1)n1cc(C#Cc2ccccc2[N+](=O)[O-])nn1
inactive: all assays above

COc1cccc(OCC#Cc2cn([C@H](C)C[C@@H]3CC[C@H]([C@@H](C)C(=O)N4CCCC4)O3)nn2)c1OC
inactive: all assays above

C[C@H](C[C@@H]1CC[C@H]([C@@H](C)C(=O)N2CCN(CC3CCCO3)CC2)O1)n1cc(C#CCC2CCCC2)nn1 (stereo partly drawn)
inactive: all assays above

C[C@H](C[C@@H]1CC[C@H]([C@@H](C)C(=O)N2CCCC2)O1)n1cc(C#CCN2CCN(c3ccccc3)CC2)nn1
inactive: all assays above

Source: ChEMBL document CHEMBL1155099, “Natural products in parallel synthesis: triazole libraries of nonactic acid” (2008)
